In the library only some 3.7% were active in any assay of this set; here they are far more common.
FGF22 binding: shifts melting point of recombinant human FGF22. Q9HCT0. recombinant FGF22 thermal shift, SYPRO orange fluorescence; percent of sucrose octasulfate shift, DMSO zero. activity (Tm shift, normalised), % at 9.99 µM. 340,000 tested, 1.5% active;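 active = mean Tm shift, scaled 0 neutral to 100 positive control, at about 1.3% or above, every replicate too, limit read from the data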
Target sequence (Q9HCT0 whole entry, looked up): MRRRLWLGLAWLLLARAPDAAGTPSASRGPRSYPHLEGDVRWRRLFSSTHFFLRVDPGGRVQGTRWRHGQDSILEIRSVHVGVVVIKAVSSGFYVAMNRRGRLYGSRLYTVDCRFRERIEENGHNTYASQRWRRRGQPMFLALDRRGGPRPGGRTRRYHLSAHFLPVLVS
ERAP1 inh: ERAP1 (human) enzyme inhibition; recombinant ERAP1, Leu-AMC fluorescence, 60 min; 340,000 tested, 0.15% active; AID 652197; inhibition, % at 10.7 µM;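 active = mean replicate inhibition of at least 30%, or all replicates individually reaching that 30% level; inactive = mean below 30% and not every replicate reaching it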;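 also: 0% = neutral control wells and 100% = L-leucinethiol positive control wells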
DENV2 CPE rescue: protects cells from dengue virus 2 cytopathic effect; DENV2-infected cells, cytopathic effect rescue, plate reader; CPE inhibition, % at 9.99 µM; 350,000 tested, 1.7% active; AID 651640; in the data active = CPE inhibition above about 20%, passing the limit was not always enough; tested in BHK-21 cells;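 also: 0% = median of neutral control wells and 100% = median of positive control wells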
E-sel inducer: E-selectin induction on HUVECs; P16581; HUVEC E-selectin immunofluorescence imaging; normalized: neutral wells 0, TNF-alpha wells 100; activation, % at 7.58 µM; 260,000 tested, 0.37% active; AID 686992;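 active = mean E-selectin-positive cell signal at least 10% of the positive control, reached in at least 60% of replicates, without over 20% cell loss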
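Read-out basis: % PE-positive cells; Test system: HUVEC primary endothelial cells; Technique: immunofluorescence imaging; Dosing: single-point compound dose.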
F508del corr: correctors of CFTR F508del function in bronchial epithelial cells; CFBE cells, YFP halide quenching; stimulated with forskolin plus potentiator P3; % fluorescence drop versus neutral controls; activity (quench increase), % at 7.58 µM; 350,000 tested, 0.36% active; AID 720511;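 active = mean added fluorescence quench of at least 8% versus neutral control, with both replicates also reaching 8%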;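 also: cells transiently co-express mutant CFTR-F508del with the halide-sensitive YFP; corrector assay measuring rescue of mutant channel to the surface after 24 h compound exposure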
An asterisk follows results filed as active; / = no result shown; ! = a repeat was not active.

SMILES	FGF22 binding	ERAP1 inh	DENV2 CPE rescue	E-sel inducer	F508del corr
C[C@@H]1CN([C@@H](C)CO)C(=O)Cc2cc(NS(=O)(=O)c3cn(C)cn3)ccc2O[C@@H]1CN(C)Cc1ccc(Cl)c(Cl)c1	-0.3	-1.0	-4.8	/	2.6
CCCCN1C(N)=NC[C@@H]1C(C)O (some centres not stated)	-0.3	/	23.0*	-0.2	1.3
C[C@@H]1CN([C@H](C)CO)C(=O)c2cc(C#Cc3cccc(F)c3)cnc2O[C@@H]1CN(C)Cc1ccccn1	0.3	-1.7	18.0	1.1	0.7
O=C(NCc1ccco1)C(=O)c1c[nH]c2ccccc12	42.5	0.9	-3.4	-0.1	-2.2
CCCC#Cc1cnc2c(c1)C(=O)N([C@H](C)CO)C[C@@H](C)[C@@H](CN(C)C(=O)CN1CCOCC1)O2	0.3	-1.6	10.0	-0.2	1.0
CCS(=O)(=O)N1CCCCN2[C@H](CO)[C@@H](c3ccc(C#CC(C)(C)O)cc3)[C@H]2C1	0.3	1.6	22.1*	-0.2	-0.6
CC=Cc1ccc2n(c1=O)C[C@H]1[C@H](CO)[C@@H](C(=O)NCCC)N(C(=O)C3CCOCC3)[C@@H]21 (mixture of isomers)	0.3	/	/	-0.2	/
Cc1cc(Cl)ccc1NC(=O)COC(=O)c1nc2nccc(C)n2n1	43.3*	0.3	-1.4	4.5	-4.5
CC1=CC(C)(C)Nc2ccccc21	-0.1	-3.1	28.1*	/	0.5
O=C(C[C@H]1CC[C@H]2[C@@H](COC[C@@H](O)CN2S(=O)(=O)c2ccccc2Cl)O1)NCc1ccccc1Cl	-0.1	-0.6	72.6*	0.0	0.9
CC(C)(C)C(=O)Nc1nc2c(s1)COc1ccccc1-2	0.2	4.9	0.3	0.2	-0.7
CN1CCn2cnc(C(=O)NCc3ccc(CNC(=O)OC(C)(C)C)cc3)c2C1=O	-0.1	-4.2	-6.3	-0.1	-5.0
NS(=O)(=O)c1ccc2nc(NC(=O)c3ccc4c(c3)OCCO4)sc2c1	0.1	3.1	17.0	0.0	8.9*
C[C@@H]1CCCCO[C@H](CN(C)C(=O)Nc2ccccc2)[C@H](C)CN([C@H](C)CO)C(=O)c2cc(NC(=O)Nc3ccc(F)cc3)ccc2O1	0.2	-3.4	-5.5	0.0	0.6
O=C(N/N=C/c1ccccc1OC(F)F)c1cc(-c2ccncc2)nc2ccccc12	-0.2	-1.2	1.9	/	9.5*
CCNC(=O)Nc1ccc2c(c1)C(=O)N(C)[C@@H]1CC[C@H](CC(=O)NCc3ccc(F)cc3)O[C@H]1CO2	-0.1	0.0	54.8*	-0.1	2.8
CC(=O)N1[C@@H]2c3ccc(-c4ccccc4)c(=O)n3C[C@H]1[C@H](CO)[C@H]2C(=O)NCCCN1CCOCC1	0.1	0.3	8.3	-0.3	-1.6
O=C(O)c1ccc(CNCc2cc(Cl)ccc2O)cc1	-0.2	/	-0.4	0.0	-0.6
CCOc1ccccc1NC(=O)COC(=O)c1ccc(S(=O)(=O)N2CCCC2)cc1	-0.1	-0.4	-0.6	-0.3	0.1
CCOC(=O)CCc1c(C)c2c(C)nn(-c3ccccc3)c2[nH]c1=O	0.0	-4.3	37.4*	0.1	-1.6
O=C(O)CC(CCc1ccccc1)OC1OC(CO)C(O)C(O)C1O (configuration not stated)	0.0	32.2*	-7.9	/	0.4
C[C@H]1CN([C@@H](C)CO)C(=O)Cc2cc(NS(=O)(=O)c3ccccc3)ccc2O[C@H]1CN(C)Cc1ccc(C(F)(F)F)cc1	0.0	-2.8	-3.0	42.0*	2.0
CC(=O)c1cccc(NC(=O)C2=CN3CCS(=O)(=O)N=C3C=C2)c1	0.0	19.8	-0.8	75.2*	-2.9
COC(=O)c1ccccc1OC(=O)c1cccnc1	0.2	1.8	-3.4	/	-3.3
COc1ccc2c(c1)NC(C)(C)C=C2C	42.3	-0.2	11.7	/	3.3
SMILES	FGF22 binding	ERAP1 inh	DENV2 CPE rescue	E-sel inducer	F508del corr
COc1ccc2c3c(n(C)c2c1)[C@H](CO)N(Cc1ccccc1F)CC31CN(C(=O)C2CC2)C1	0.0	2.0	0.4	-0.3	-3.5
COc1ccc(S(=O)(=O)Nc2cccc3c2O[C@H](CN(C)C(=O)Nc2ccc4c(c2)OCO4)[C@H](C)CN([C@H](C)CO)C3=O)cc1	-0.7	2.0	7.3	0.0	0.7
C[C@@H]1CN([C@H](C)CO)C(=O)c2cc(C#C[C@@H](C)O)cnc2O[C@H]1CN(C)C(=O)c1ccc(F)cc1	-0.1	1.6	43.3*!	0.2	4.0
COc1ccc(C(=O)NN2C(=S)N(c3ccc(OC)cc3)C(=O)C2CC(N)=O)cc1 (configuration not stated)	0.3	1.9	8.8	-0.1	-0.5
O=C(CN1C(=O)c2cccc3cccc(c23)C1=O)NCCCO	0.1	-1.2	0.6	63.5*	0.0
Cc1nc2ccc(C(=O)N3c4ccccc4N=C(c4ccc(C(F)(F)F)cc4)C3C(=O)NC(C)(C)C)cc2[nH]1 (configuration not stated)	0.3	5.6	36.9*	0.0	1.2
CCCNC(=O)N1C[C@H](C)[C@H](OC)CN(C)C(=O)c2ccc(NC(C)=O)cc2OC[C@H]1C	/	/	/	-0.2	-1.0
O=C(C[C@H]1CC[C@H]2NC[C@H](O)COC[C@@H]2O1)NCCc1ccccc1	-0.1	-3.2	35.7*	0.1	-0.3
Cc1onc(-c2ccccc2)c1C(=O)N/N=C/c1c(F)cccc1Cl	0.1	-1.0	79.3*	-0.3	-2.1
CCCC(=O)Nc1ccc2c(c1)OC[C@@H](C)N(C(=O)CC1CC1)C[C@H](C)[C@H](OC)CN(C)C2=O	0.0	1.5	6.9	-0.1	2.6
CCOc1ccccc1NC(=O)N1CCC(NC(=O)C2CCCCC2)CC1	0.0	-4.2	10.1	34.6*	-1.9
Cc1cccc(-c2ccc([C@@H]3[C@H](CO)N4C(=O)CN(C(=O)c5cccnc5)C[C@@H]34)cc2)c1	/	0.2	-2.1	1.1	-1.6
COc1ccc(NC(=O)Nc2ccc3c(c2)C(=O)N([C@H](C)CO)C[C@@H](C)[C@H](CN(C)S(=O)(=O)c2ccc(Cl)cc2)O3)cc1	0.1	1.1	68.4*	-2.8	-0.3
O=C(NCCOC(=O)Nc1cccc2ccccc12)OCc1ccccc1	0.0	-0.2	7.6	2.7	-1.9
Cc1c(CCC(=O)NCCCN2CCCC2=O)c(=O)oc2cc(O)ccc12	-0.1	-4.6	66.6*	/	-2.3
O=C(c1ccccc1F)N1CC[C@@H]2[C@H](CO)Nc3ccc(C#Cc4ccccc4F)cc3[C@@H]21	-0.1	0.1	61.6*	0.4	-0.5
COc1ccc(SCCc2nnc(-c3ccccc3)o2)cc1	-0.1	0.6	-3.9	-0.1	5.6

Bioassay records from PubChem.
